ChEMBL document CHEMBL5244263, “Studies on fragment-based design of allosteric inhibitors of human factor XIa” (Bioorg Med Chem, 2020)
Each block holds one molecule with its values, some of them ahead of it. Calls of active or inactive are those of the source. The rule behind the calls is not given here.

Columns and labels:
[1] = target: Chymotrypsinogen A (Bos taurus) (UniProt P00766); experiment: Inhibition of bovine alpha-chymotrypsin at 500 uM by chromogenic substrate hydrolysis assay
Bos taurus [2] = species: Bos taurus; experiment: Inhibition of bovine trypsin using S-2222 as chromogenic substrate at 500 uM by chromogenic substrate hydrolysis assay
[3] = target: T1, Coagulation factor VII (Homo sapiens) (UniProt P08709); experiment: Inhibition of FVIIa (unknown origin) at 500 uM by chromogenic substrate hydrolysis assay
T1 sequence (whole entry): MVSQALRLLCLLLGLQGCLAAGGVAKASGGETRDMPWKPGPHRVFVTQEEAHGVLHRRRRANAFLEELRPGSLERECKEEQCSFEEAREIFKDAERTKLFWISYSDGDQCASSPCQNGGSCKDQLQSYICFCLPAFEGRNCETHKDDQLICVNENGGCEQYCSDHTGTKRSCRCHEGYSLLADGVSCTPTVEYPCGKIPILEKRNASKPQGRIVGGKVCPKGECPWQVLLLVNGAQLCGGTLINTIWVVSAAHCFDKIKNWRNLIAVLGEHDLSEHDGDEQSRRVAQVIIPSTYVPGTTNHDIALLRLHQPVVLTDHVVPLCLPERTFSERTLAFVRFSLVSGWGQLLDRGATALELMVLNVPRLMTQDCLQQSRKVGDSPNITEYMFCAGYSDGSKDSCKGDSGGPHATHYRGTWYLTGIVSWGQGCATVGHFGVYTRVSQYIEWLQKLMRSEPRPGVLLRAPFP

[4] = target: Coagulation factor IX (Homo sapiens) (UniProt P00740); experiment: Inhibition of human FIXa at 500 uM by chromogenic substrate hydrolysis assay
Sequence of Coagulation factor IX (Homo sapiens) (P00740 47-191 limits assumed): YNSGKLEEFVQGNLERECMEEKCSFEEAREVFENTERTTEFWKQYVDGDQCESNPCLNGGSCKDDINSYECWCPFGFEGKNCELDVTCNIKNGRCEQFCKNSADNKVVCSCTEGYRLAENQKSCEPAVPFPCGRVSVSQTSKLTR
Sequence of Coagulation factor IX (Homo sapiens) (P00740 227-461 limits assumed): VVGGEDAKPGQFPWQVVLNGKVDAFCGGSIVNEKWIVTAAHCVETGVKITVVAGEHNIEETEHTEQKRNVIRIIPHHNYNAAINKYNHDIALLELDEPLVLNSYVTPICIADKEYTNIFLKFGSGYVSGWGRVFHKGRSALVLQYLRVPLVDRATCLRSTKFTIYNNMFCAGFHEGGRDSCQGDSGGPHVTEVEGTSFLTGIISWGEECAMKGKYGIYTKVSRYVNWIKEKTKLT

[5] = target: Plasma kallikrein (Homo sapiens) (UniProt P03952); experiment: Inhibition of Kallikrein in human plasma at 500 uM by chromogenic substrate hydrolysis assay; type: cell-free
Sequence of Plasma kallikrein (Homo sapiens) (P03952 20-390 limits assumed): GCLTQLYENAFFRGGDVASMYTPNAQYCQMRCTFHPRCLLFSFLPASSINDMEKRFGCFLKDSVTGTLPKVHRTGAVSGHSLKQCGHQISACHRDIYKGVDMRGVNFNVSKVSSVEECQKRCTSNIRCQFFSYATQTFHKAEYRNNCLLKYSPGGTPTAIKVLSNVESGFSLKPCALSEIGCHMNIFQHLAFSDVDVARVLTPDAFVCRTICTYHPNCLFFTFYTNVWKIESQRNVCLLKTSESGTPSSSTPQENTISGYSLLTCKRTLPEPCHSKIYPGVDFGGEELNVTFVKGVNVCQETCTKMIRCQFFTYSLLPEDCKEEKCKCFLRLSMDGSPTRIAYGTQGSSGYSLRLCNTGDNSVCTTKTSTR
Sequence of Plasma kallikrein (Homo sapiens) (P03952 391-638 limits assumed): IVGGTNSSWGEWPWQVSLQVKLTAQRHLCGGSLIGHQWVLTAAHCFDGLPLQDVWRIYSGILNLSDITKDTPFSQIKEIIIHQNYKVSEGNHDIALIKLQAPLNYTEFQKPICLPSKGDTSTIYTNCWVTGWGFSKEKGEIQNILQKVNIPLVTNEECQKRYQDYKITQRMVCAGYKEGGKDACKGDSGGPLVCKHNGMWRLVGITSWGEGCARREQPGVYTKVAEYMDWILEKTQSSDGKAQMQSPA

Homo sapiens [6] = species: Homo sapiens; experiment: Inhibition of human FXIa heparin-binding site of A3 domain harboring K252A,K253A,K255A mutant and heparin-binding site of catalytic domain harboring K529A,R530A,R532A,K535A,K539A mutant using S-2366 as chromogenic substrate preincubated with enzyme for 10 mins followed by substrate addition by spectrophotometric analysis relative to control
Procedure, shortened: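 Recombinant hFXIa alanine mutants tested in 50 mM Tris-HCl pH 7.4, 150 mM NaCl, 0.1% PEG8000, 0.02% Tween80. Inhibitor and enzyme incubated 10 min at 37 °C, then S-2366 (345 μM final) added and residual activity read. IC50 and maximal inhibition efficacy (ΔY) obtained by nonlinear dose-response regression.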

[7] = target: Prothrombin (Homo sapiens) (UniProt P00734); experiment: Inhibition of human thrombin at 500 uM by chromogenic substrate hydrolysis assay
[8] = target: Coagulation factor X (Homo sapiens) (UniProt P00742); experiment: Inhibition of human FXa using methoxycarbonyl-D-cyclohexylglycyl-Gly-Arg-p-nitroanilide as substrate at 500 uM by chromogenic substrate hydrolysis assay
Sequence of Coagulation factor X (Homo sapiens) (P00742 41-179 limits assumed): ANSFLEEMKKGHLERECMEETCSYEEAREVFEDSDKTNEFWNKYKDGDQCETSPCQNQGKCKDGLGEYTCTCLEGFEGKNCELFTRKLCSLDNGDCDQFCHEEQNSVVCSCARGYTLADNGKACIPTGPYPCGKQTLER
Sequence of Coagulation factor X (Homo sapiens) (P00742 235-488 limits assumed): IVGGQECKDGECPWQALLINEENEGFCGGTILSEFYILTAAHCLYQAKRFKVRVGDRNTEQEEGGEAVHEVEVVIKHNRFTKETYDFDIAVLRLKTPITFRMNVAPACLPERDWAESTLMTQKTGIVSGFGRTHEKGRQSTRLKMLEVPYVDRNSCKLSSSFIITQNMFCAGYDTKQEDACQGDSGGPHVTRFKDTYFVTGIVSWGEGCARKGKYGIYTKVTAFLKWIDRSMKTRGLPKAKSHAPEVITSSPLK

[9] = Selectivity for inhibition of human FXIa over bovine alpha-chymotrypsin
[10] = target: Coagulation factor X (Homo sapiens) (UniProt P00742); experiment: Inhibition of human FXa using methoxycarbonyl-D-cyclohexylglycyl-Gly-Arg-p-nitroanilide as substrate at >200 uM by chromogenic substrate hydrolysis assay
Coagulation factor XI [11] = target: T2, Coagulation factor XI (Homo sapiens, UniProt P03951); experiment: Inhibition of human FXIa using S-2366 as chromogenic substrate preincubated with enzyme for 10 mins followed by substrate addition by spectrophotometric analysis
T2 sequence (P03951 19-387 limits assumed): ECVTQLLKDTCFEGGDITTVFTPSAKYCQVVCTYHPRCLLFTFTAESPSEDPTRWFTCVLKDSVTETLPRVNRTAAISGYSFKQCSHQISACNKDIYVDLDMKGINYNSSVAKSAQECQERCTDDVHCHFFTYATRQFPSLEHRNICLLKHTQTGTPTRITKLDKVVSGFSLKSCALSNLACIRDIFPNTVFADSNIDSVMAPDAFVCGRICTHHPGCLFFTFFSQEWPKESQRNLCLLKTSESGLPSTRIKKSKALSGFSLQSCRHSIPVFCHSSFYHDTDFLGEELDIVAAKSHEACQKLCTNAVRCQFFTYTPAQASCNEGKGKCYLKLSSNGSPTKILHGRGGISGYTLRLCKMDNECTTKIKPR
T2 sequence (P03951 388-625 limits assumed): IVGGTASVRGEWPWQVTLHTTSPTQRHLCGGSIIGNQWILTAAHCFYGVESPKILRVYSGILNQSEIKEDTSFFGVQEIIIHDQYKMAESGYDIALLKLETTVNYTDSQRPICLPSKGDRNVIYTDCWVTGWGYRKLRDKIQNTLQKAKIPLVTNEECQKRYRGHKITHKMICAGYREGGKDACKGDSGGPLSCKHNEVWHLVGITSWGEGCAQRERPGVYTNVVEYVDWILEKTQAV

[12] = Selectivity for inhibition of human FXIa over bovine trypsin
Homo sapiens [13] = species: Homo sapiens; experiment: Selectivity for inhibition of human FXIa over human FXa
Coagulation factor XI [14] = target: T2, Coagulation factor XI; experiment: Inhibition of human FXIa using S-2366 as chromogenic substrate preincubated with enzyme for 10 mins followed by substrate addition by spectrophotometric analysis relative to control; parameters: concentration or dose not given beside the values
Procedure, shortened: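 hFXIa (0.765 nM final) preincubated with inhibitor or reference solution for 10 min at 37 °C in pH 7.4 buffer (50 mM Tris-HCl, 150 mM NaCl, 0.1% PEG8000, 0.02% Tween80). S-2366 (345 μM final) then added, and residual activity read on a microplate reader.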

Homo sapiens [15] = species: Homo sapiens; experiment: Selectivity for inhibition of human FXIa over Kallikrein in human plasma; type: cell-free
Bos taurus [16] = species: Bos taurus; experiment: Inhibition of bovine trypsin using S-2222 as chromogenic substrate at >200 uM by chromogenic substrate hydrolysis assay
Homo sapiens [17] = species: Homo sapiens; experiment: Selectivity for inhibition of human FXIa over human thrombin
Homo sapiens [18] = species: Homo sapiens; experiment: Selectivity for inhibition of human FXIa over human FIXa
Homo sapiens [19] = species: Homo sapiens; experiment: Selectivity for inhibition of human FXIa over FVIIa (unknown origin)
Coagulation factor XI [20] = target: T2, Coagulation factor XI; experiment: Binding affinity to active site dansylated human DEGR-FXIa assessed as change in fluorescence intensity by fluorescence based analysis
Coagulation factor XI [21] = target: T2, Coagulation factor XI; experiment: Binding affinity to active site dansylated human DEGR-FXIa assessed as maximal change in fluorescence intensity by fluorescence based analysis
Procedure, shortened: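 Dansyl fluorescence titration: aliquots of sulfated QAO added to 250 nM hFXIa–DEGR in 50 mM Tris-HCl pH 7.4, 150 mM NaCl, 0.1% PEG8000 at 37 °C. Emission read at 547 nm with excitation at 345 nm. ΔFMAX, Hill coefficient and KD come from nonlinear regression fits, using the Hill equation or a standard hyperbolic equation. Error is ±1 SE.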

Coagulation factor XI [22] = target: T2, Coagulation factor XI; experiment: Binding affinity to active site dansylated human DEGR-FXIa assessed as hyperbolic interaction by measuring change in fluorescence intensity by fluorescence based analysis
Procedure, shortened: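 Titration of sulfated QAOs into 250 nM active-site dansylated hFXIa–DEGR in 50 mM Tris-HCl pH 7.4, 150 mM NaCl, 0.1% PEG8000, 37 °C. Emission monitored at 547 nm (excitation 345 nm). ΔFMAX, Hill coefficient n and KD obtained by nonlinear regression, using either the Hill equation or a standard hyperbolic equation. Error ±1 SE.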

Structure (SMILES): O=c1c2ccccc2nc(-c2ccc(OS(=O)(=O)O)cc2)n1CCCCCCCCCn1c(-c2ccc(OS(=O)(=O)O)cc2)nc2ccccc2c1=O
inhibition [1]: inactive | inhibition (Bos taurus [2]): inactive | inhibition [3]: inactive | inhibition [4]: inactive | inhibition [5]: inactive | inhibition (Homo sapiens [6]): 105% | inhibition [7]: inactive | inhibition [8]: inactive

Selectivity ratio [9]: > 63 | inhibition [1]: inactive | inhibition [10]: Active | IC50 (Coagulation factor XI [11]): 16.6 µM | Selectivity ratio [12]: > 25 | inhibition [3]: inactive | Selectivity ratio (Homo sapiens [13]): > 25 | inhibition [4]: inactive | inhibition (Coagulation factor XI [14]): 95% | inhibition [5]: inactive | Selectivity ratio (Homo sapiens [15]): > 63 | inhibition (Bos taurus [16]): Active | Selectivity ratio (Homo sapiens [17]): > 63 | Selectivity ratio (Homo sapiens [18]): > 63 | inhibition [7]: inactive | Selectivity ratio (Homo sapiens [19]): > 63
Structure (SMILES): O=c1c2ccccc2nc(-c2ccc(OS(=O)(=O)O)cc2)n1CCCCCCCCCCn1c(-c2ccc(OS(=O)(=O)O)cc2)nc2ccccc2c1=O

IC50 (Coagulation factor XI [11]): 375 µM | Kd (Coagulation factor XI [20]): 365 µM | Activity (Coagulation factor XI [21]): -34% | Activity (Coagulation factor XI [22]): Active
Structure (SMILES): O=c1[nH]c(-c2ccc(OS(=O)(=O)O)cc2)nc2ccccc12
